The values that follow come from ChEMBL document CHEMBL4364260, “Discovery of Ziresovir as a Potent, Selective, and Orally Bioavailable Respiratory Syncytial Virus Fusion Protein Inhibitor” (J Med Chem, 2019).

pEC50: −log10 of the molar value. Activity calls are given as the source filed them. The calls are words filed in the database; no cut-off is given here.

A short description of series [1]: Clearance in cynomolgus monkey at 2 mg/kg, iv or 10 mg/kg, po. Type of series: ADME, organism-based, Macaca fascicularis. The following applies: in vivo. An outline of the steps: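 Cynomolgus monkeys got single doses of 2 mg/kg iv and 10 mg/kg po as a solution in 12.5% captisol in water. Plasma CL, Vss, iv T1/2, AUC and oral F were derived.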
Series [2] is described as follows: Antiviral activity against Human respiratory syncytial virus A strain Long infected in human Hep2 cells assessed as plaque reduction […] by chloro-1-naphthol staining-based assay. The series is classed as functional. Put shortly: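 HEp-2 monolayers in 12-well plates got 0.5 ml of 200 PFU/ml RSV Long with or without serial compound dilutions. After 2 h they were overlaid with DMEM/F12, 4% FBS, 0.55% agarose plus compound and incubated 3 days. Cells were fixed in 4% paraformaldehyde for 6 h and immunostained with anti-RSV mAb (1:300), then HRP anti-mouse. Plaques were developed with 4-chloro-1-naphthol/H2O2 and counted.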

The nature of series [3]: AUC (0 to 24 hrs) in Beagle dog at 10 mg/kg, po. The series is classed as ADME, organism-based, Canis lupus familiaris. Set-up: dose 10 mg/kg, time < 24 hr, route oral. The settings on record: in vivo. An outline of the steps: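 Single-dose PK. Dog received 1 mg/kg iv or 10 mg/kg po, and cynomolgus monkey received 2 mg/kg iv or 10 mg/kg po. Both were given as a solution in 12.5% captisol in water. Plasma AUC was taken from the oral arm, with CL, Vss, iv T1/2 and F also derived.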

The nature of series [4]: Cmax in CD-1 mouse lung at 10 mg/kg/day, po administered via gavage and measured up to 24 hrs by LC/MS/MS analysis. Details: dose 10 mg/kg/day, route oral. Type of series: ADME, organism-based.
A further series has as its system Human orthopneumovirus. The experiment in a line: Antiviral activity against Human respiratory syncytial virus A2 infected in human Hep2 cells assessed as reduction in virus induced cytopathic effect after 5 days by CCK-8 assay. The series is classed as functional, organism-based. The following applies: A2, HEp-2, 120 h. An outline of the steps: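 CPE protection assay in HEp-2 cells, 6000 per well, infected next day with RSV at MOI 0.02 to give about 90% cytopathic effect after 5 days. Serial compound dilutions were present during incubation. Cell viability was measured by CCK-8 at day 5 to give EC50.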
A general note: Protection from cytopathic effect is a common read-out in antiviral testing.

Series [5] is described as follows: Tmax in CD-1 mouse plasma at 10 mg/kg/day, po administered via gavage and measured up to 24 hrs by LC/MS/MS analysis. The series is classed as ADME, organism-based.
Series [6] in a line: Antiviral activity against Human respiratory syncytial virus A 1177 clinical isolates infected in human Hep2 cells assessed as reduction in virus induced cytopathic effect in presence of 10% FBS after 5 days by CCK-8 assay. The series is classed as functional, cell-based. The following applies: human respiratory syncytial virus, 1177, HEp-2, 120 h. An outline of the steps: (§1)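 HEp-2 cells seeded at 6000/well and infected the next day at MOI 0.02, a dose that gives about 90% CPE by day 5. Serial compound dilutions were present throughout, in standard medium with 10% FBS. Viability was read by CCK-8 at day 5, and EC50 is the concentration that cuts CPE by 50%.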

Series [7] in a line: Oral bioavailability in Wistar-Han rat at 10 mg/kg administered as single dose via gavage and measured up to 24 hrs by LC/MS/MS analysis. The series is classed as ADME, organism-based. The settings on record: in vivo. An outline of the steps:
(§2)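 Male Wistar-Han rats, single dose, 2 mg/kg iv and 10 mg/kg po, run by standard procedures.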

Series [8] can be described thus: Half-life in CD-1 mouse lung at 10 mg/kg/day, po administered via gavage and measured up to 24 hrs by LC/MS/MS analysis. Type of series: ADME, organism-based.
Series [9] in a line: Antiviral activity against Human respiratory syncytial virus A strain Long infected in human Hep2 cells assessed as reduction in virus induced cytopathic effect in presence of 10% FBS after 5 days by CCK-8 assay. The series is classed as functional, cell-based. The following applies: HEp-2, 120 h. Put shortly: as §1
Series [10] has as its system Fusion glycoprotein F0 (Human respiratory syncytial virus A (strain A2)), P03420 [D486N]. The experiment in a line: Inhibition of Human respiratory syncytial virus Fusion protein D486N mutant expressed in Hep2 cells as reduction in virus induced cytopathic effect by CCK-8 assay. Type of series: cell-based. Put shortly: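 HEp-2 cells were seeded at 6000/well and infected with plaque-purified RSV carrying the F-protein mutation (D486N or D489A) at MOI 0.04, with serially diluted compound. Viability was read by CCK-8 absorbance at 450 nm/650 nm, and EC50/EC90 were derived from protection against virus-induced cytopathic effect.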

A short description of series [11]: Volume of distribution at steady state in Beagle dog at 1 mg/kg, iv or 10 mg/kg, po. Type of series: ADME, organism-based, Canis lupus familiaris. The following applies: in vivo, read-out: Vdss. Put shortly:
(§3)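 Beagle dog single-dose PK at 1 mg/kg iv and 10 mg/kg po, dosed as a solution in 12.5% captisol in water. Plasma clearance, Vss, iv T1/2, AUC and F were reported.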

Series [12] in a line: Antiviral activity against Human respiratory syncytial virus A strain Long infected in BALB/c mouse assessed as log reduction in virus titer in lung at 50 mg/kg, po BID administered up to 8 hrs for 4 days relative to control. The series is classed as functional. An outline of the steps: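 Six-week-old female BALB/c mice, housed specific-pathogen-free, were anesthetized intraperitoneally with ketamine/xylazine and given RSV Long strain intranasally (5×10^5 PFU in 100 µL). Oral dosing was twice daily (0 h and 8 h) for 4 days, 12 mice per group. Mice were then euthanized with CO₂ and lungs harvested for viral titer, compared with vehicle.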

Series [13] can be described thus: Antiviral activity against Human respiratory syncytial virus A strain Long infected in human Hep2 cells assessed as reduction in virus induced cytopathic effect in presence of 40% FBS after 5 days by CCK-8 assay. Type of series: functional, cell-based. The settings on record: HEp-2, 120 h. An outline of the steps:
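RSV Long CPE assay with 40% FBS in place of the standard 10%. HEp-2 cells at 6000/well were infected next day at MOI 0.02 and kept 5 days with serially diluted compound. CCK-8 viability gave the 50% effective concentration.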

Series [14] in a line: AUC (0 to 24 hrs) in CD-1 mouse at 50 mg/kg, po. Type of series: ADME, organism-based. Details: dose 50 mg/kg, time < 24 hr, route oral. The settings on record: in vivo. An outline of the steps:
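Single-dose PK in mouse at 5 mg/kg iv or 50 mg/kg po, as a solution in 5% DMSO, 40% PEG400 and 55% 0.9% sodium chloride. Plasma AUC was taken from the oral arm, with CL, Vss, iv T1/2 and F also derived.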

Series [15] in a line: Oral bioavailability in Beagle dog at 10 mg/kg. Type of series: ADME, organism-based, Canis lupus familiaris. The following applies: in vivo. An outline of the steps:
as §3

Series [16] is described as follows: Oral bioavailability in Sprague-Dawley rat at 10 mg/kg. Type of series: ADME, organism-based. The following applies: in vivo. An outline of the steps: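 Rat single-dose PK: 2 mg/kg iv and 10 mg/kg po. Compound was given as a solution in 5% DMSO/40% PEG400/55% of 0.9% saline. Plasma CL, Vss, iv half-life, AUC and oral bioavailability were reported.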
A short description of series [17]: Volume of distribution at steady state in Wistar-Han rat at 2 mg/kg, iv or 10 mg/kg, po administered as single dose via gavage and measured up to 24 hrs by LC/MS/MS analysis. Type of series: ADME, organism-based. The following applies: in vivo, read-out: Vdss. Put shortly: as §2
The next series has as its system Human respirovirus 1. The experiment in a line: Antiviral activity against Human parainfluenza virus 1 infected in human Hep2 cells assessed as reduction in virus induced cytopathic effect after 5 days by CCK-8 assay. Type of series: functional, organism-based.
Series [18] deals with Human parainfluenza virus 2. Kind of series: Antiviral activity against Human parainfluenza virus 2 infected in human Hep2 cells assessed as reduction in virus induced cytopathic effect after 5 days by CCK-8 assay. Type of series: functional, organism-based. The settings on record: Human orthorubulavirus 2.

`Cc1ccc2nc(N3CCS(=O)(=O)c4ccccc4C3)nc(NCC3(N)COC3)c2c1` [ZIRESOVIR] yielded a clearance in series [1] of 1.56 L/h/kg. For the same compound, the EC90 in series [2] is 10 nM; with Human orthopneumovirus it was 3 nM; in series [6], 7 nM; in series [9], 5 nM; in series [10], over 10000 nM; in series [13], 8 nM. Further, the AUC(0-t) at 24 h in series [3] worked out at 1.17 µg·h/mL; in series [14] it was 1.97 µg·h/mL. In [4], this compound displayed a maximum concentration (Cmax) of 22.7 µg/mL. Besides, the pEC50 in the series with Human orthopneumovirus is 8.70; in series [6], 8.40; in series [9], 8.52; in [13] it was 8.52. Besides, in series [5], the Tmax stood at 0.25 h. In addition, the bioavailability in series [7] was found to be 32%; in series [15], 26%; in [16] it was 32%. This compound had a half-life in [8] of 3.31 h. The Vd in series [11] amounted to 6.7 L/kg; in [17], 3.9 L/kg. Besides, the FC in [12] was 1.9. The outcome (in the series on Human respirovirus 1; in [18]) was inactive.

The EC90 is the point of the concentration-response curve where the effect stands at 90%. As a reminder, the AUC(0-t) is exposure summed from dosing to a finite time, without extrapolation to infinity. The term Cmax denotes the highest concentration seen after dosing. Broadly, the pEC50 is the negative decadic logarithm of the EC50, by convention in mol/L. The Tmax is the time from dosing to the highest level. By bioavailability is commonly meant the share of a dose that reaches the circulation, judged against a reference dose that is usually intravenous. By half-life is commonly meant the time in which the quantity being followed falls by half.
